Measured values published in ChEMBL document CHEMBL3045504, “Activity of 1,4-benzoquinones against formosan subterranean termites (Coptotermes formosanus)” (2008).

What was measured:
Format in all cases: functional
Coptotermes formosanus [1] = assay: Termiticidal activity against Coptotermes formosanus placed on 0.001 % wt/wt compound treated filter paper assessed as termite mortality measured 17 days post compound exposure
Procedure, shortened: (§1)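 Treated filter paper disks moistened with 100 µL water; 20 C. formosanus workers (third instar or greater) plus 1 soldier per dish from field colonies kept on spruce, ca. 100% RH, 26.6 °C. Daily mortality scored for 3 weeks; cumulative percent mortality from four replicates, each a different colony; water-only controls; ANOVA, protected Fisher LSD (P < 0.05) after arcsine square-root transform.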

Coptotermes formosanus [2] = assay: Termiticidal activity against Coptotermes formosanus placed on 0.01 % wt/wt compound treated filter paper assessed as termite mortality measured 17 days post compound exposure; procedure, shortened: as §1
Coptotermes formosanus [3] = assay: Termiticidal activity against Coptotermes formosanus placed on 0.05 % wt/wt compound treated filter paper assessed as termite mortality measured 17 days post compound exposure; procedure, shortened: as §1
Coptotermes formosanus [4] = assay: Termiticidal activity against Coptotermes formosanus placed on 0.1 % wt/wt compound treated filter paper assessed as termite mortality measured 17 days post compound exposure; procedure, shortened: as §1
Coptotermes formosanus [5] = assay: Termiticidal activity against Coptotermes formosanus placed on 0.5 % wt/wt compound treated filter paper assessed as termite mortality measured 17 days post compound exposure; procedure, shortened: as §1
Coptotermes formosanus [6] = assay: Termiticidal activity against Coptotermes formosanus placed on 0.001 % wt/wt compound treated filter paper assessed as termite mortality measured 13 days post compound exposure; procedure, shortened: as §1
Coptotermes formosanus [7] = assay: Termiticidal activity against Coptotermes formosanus placed on 0.01 % wt/wt compound treated filter paper assessed as termite mortality measured 13 days post compound exposure; procedure, shortened: as §1
Coptotermes formosanus [8] = assay: Termiticidal activity against Coptotermes formosanus placed on 0.05 % wt/wt compound treated filter paper assessed as termite mortality measured 13 days post compound exposure; procedure, shortened: as §1
Coptotermes formosanus [9] = assay: Termiticidal activity against Coptotermes formosanus placed on 0.1 % wt/wt compound treated filter paper assessed as termite mortality measured 13 days post compound exposure; procedure, shortened: as §1
Coptotermes formosanus [10] = assay: Termiticidal activity against Coptotermes formosanus placed on 0.5 % wt/wt compound treated filter paper assessed as termite mortality measured 13 days post compound exposure; procedure, shortened: as §1
Coptotermes formosanus [11] = assay: Termiticidal activity against Coptotermes formosanus placed on 0.001 % wt/wt compound treated filter paper assessed as termite mortality measured 11 days post compound exposure; procedure, shortened: as §1
Coptotermes formosanus [12] = assay: Termiticidal activity against Coptotermes formosanus placed on 0.01 % wt/wt compound treated filter paper assessed as termite mortality measured 11 days post compound exposure; procedure, shortened: as §1
Coptotermes formosanus [13] = assay: Termiticidal activity against Coptotermes formosanus placed on 0.05 % wt/wt compound treated filter paper assessed as termite mortality measured 11 days post compound exposure; procedure, shortened: as §1
Coptotermes formosanus [14] = assay: Termiticidal activity against Coptotermes formosanus placed on 0.1 % wt/wt compound treated filter paper assessed as termite mortality measured 11 days post compound exposure; procedure, shortened: as §1
Coptotermes formosanus [15] = assay: Termiticidal activity against Coptotermes formosanus placed on 0.001 % wt/wt compound treated filter paper assessed as termite mortality measured 9 days post compound exposure; procedure, shortened: as §1
Coptotermes formosanus [16] = assay: Termiticidal activity against Coptotermes formosanus placed on 0.01 % wt/wt compound treated filter paper assessed as termite mortality measured 9 days post compound exposure; procedure, shortened: as §1
Coptotermes formosanus [17] = assay: Termiticidal activity against Coptotermes formosanus placed on 0.05 % wt/wt compound treated filter paper assessed as termite mortality measured 9 days post compound exposure; procedure, shortened: as §1
Coptotermes formosanus [18] = assay: Termiticidal activity against Coptotermes formosanus placed on 0.1 % wt/wt compound treated filter paper assessed as termite mortality measured 9 days post compound exposure; procedure, shortened: as §1
Coptotermes formosanus [19] = assay: Termiticidal activity against Coptotermes formosanus placed on 0.5 % wt/wt compound treated filter paper assessed as termite mortality measured 9 days post compound exposure; procedure, shortened: as §1
Coptotermes formosanus [20] = assay: Termiticidal activity against Coptotermes formosanus placed on 0.001 % wt/wt compound treated filter paper assessed as termite mortality measured 6 days post compound exposure; procedure, shortened: as §1
Coptotermes formosanus [21] = assay: Termiticidal activity against Coptotermes formosanus placed on 0.01 % wt/wt compound treated filter paper assessed as termite mortality measured 6 days post compound exposure; procedure, shortened: as §1
Coptotermes formosanus [22] = assay: Termiticidal activity against Coptotermes formosanus placed on 0.05 % wt/wt compound treated filter paper assessed as termite mortality measured 6 days post compound exposure; procedure, shortened: as §1
Coptotermes formosanus [23] = assay: Termiticidal activity against Coptotermes formosanus placed on 0.1 % wt/wt compound treated filter paper assessed as termite mortality measured 6 days post compound exposure; procedure, shortened: as §1
Coptotermes formosanus [24] = assay: Termiticidal activity against Coptotermes formosanus placed on 0.5 % wt/wt compound treated filter paper assessed as termite mortality measured 6 days post compound exposure; procedure, shortened: as §1
Coptotermes formosanus [25] = assay: Termiticidal activity against Coptotermes formosanus placed on 1 % wt/wt compound treated filter paper assessed as termite mortality measured 21 days post compound exposure
Coptotermes formosanus [26] = assay: Termiticidal activity against Coptotermes formosanus placed on 1 % wt/wt compound treated filter paper assessed as termite mortality measured 11 days post compound exposure
Coptotermes formosanus [27] = assay: Termiticidal activity against Coptotermes formosanus placed on 1 % wt/wt compound treated filter paper assessed as termite mortality measured 3 days post compound exposure
Coptotermes formosanus [28] = assay: Termiticidal activity against Coptotermes formosanus placed on 0.5 % wt/wt compound treated filter paper assessed as termite mortality measured 21 days post compound exposure; procedure, shortened: as §1
Coptotermes formosanus [29] = assay: Termiticidal activity against Coptotermes formosanus placed on 0.5 % wt/wt compound treated filter paper assessed as termite mortality measured 11 days post compound exposure; procedure, shortened: as §1
Coptotermes formosanus [30] = assay: Antifeedant activity against Coptotermes formosanus placed on 0.001 % wt/wt compound treated filter paper assessed as filter paper consumption measured 21 days post compound exposure (reference value: 44.6 +/- 0.0 mg)
Coptotermes formosanus [31] = assay: Antifeedant activity against Coptotermes formosanus placed on 0.01 % wt/wt compound treated filter paper assessed as filter paper consumption measured 21 days post compound exposure (reference value: 44.6 +/- 0.0 mg)
Coptotermes formosanus [32] = assay: Antifeedant activity against Coptotermes formosanus placed on 0.05 % wt/wt compound treated filter paper assessed as filter paper consumption measured 21 days post compound exposure (reference value: 44.6 +/- 0.0 mg)
Coptotermes formosanus [33] = assay: Antifeedant activity against Coptotermes formosanus placed on 0.1 % wt/wt compound treated filter paper assessed as filter paper consumption measured 21 days post compound exposure (reference value: 44.6 +/- 0.0 mg)
Coptotermes formosanus [34] = assay: Antifeedant activity against Coptotermes formosanus placed on 0.5 % wt/wt compound treated filter paper assessed as filter paper consumption measured 21 days post compound exposure (reference value: 44.6 +/- 0.0 mg)
Coptotermes formosanus [35] = assay: Antifeedant activity against Coptotermes formosanus placed on 1 % wt/wt compound treated filter paper assessed as filter paper consumption measured 21 days post compound exposure (reference value: 15.9 +/- 10.4 mg)
Coptotermes formosanus [36] = assay: Termiticidal activity against Coptotermes formosanus placed on 0.001 % wt/wt compound treated filter paper assessed as termite mortality measured 21 days post compound exposure; procedure, shortened: as §1
Coptotermes formosanus [37] = assay: Termiticidal activity against Coptotermes formosanus placed on 0.01 % wt/wt compound treated filter paper assessed as termite mortality measured 21 days post compound exposure; procedure, shortened: as §1
Coptotermes formosanus [38] = assay: Termiticidal activity against Coptotermes formosanus placed on 0.05 % wt/wt compound treated filter paper assessed as termite mortality measured 21 days post compound exposure; procedure, shortened: as §1
Coptotermes formosanus [39] = assay: Termiticidal activity against Coptotermes formosanus placed on 0.1 % wt/wt compound treated filter paper assessed as termite mortality measured 21 days post compound exposure; procedure, shortened: as §1
Coptotermes formosanus [40] = assay: Antifeedant activity against Coptotermes formosanus placed on 1 % wt/wt compound treated filter paper assessed as filter paper consumption measured 21 days post compound exposure (reference value: 54.4 +/- 20.7 mg)
Coptotermes formosanus [41] = assay: Antifeedant activity against Coptotermes formosanus placed on 0.5 % wt/wt compound treated filter paper assessed as filter paper consumption measured 21 days post compound exposure (reference value: 54.4 +/- 20.7 mg)
Coptotermes formosanus [42] = assay: Antifeedant activity against Coptotermes formosanus placed on 0.001 % wt/wt compound treated filter paper assessed as filter paper consumption measured 21 days post compound exposure
Coptotermes formosanus [43] = assay: Antifeedant activity against Coptotermes formosanus placed on 0.01 % wt/wt compound treated filter paper assessed as filter paper consumption measured 21 days post compound exposure
Coptotermes formosanus [44] = assay: Antifeedant activity against Coptotermes formosanus placed on 0.05 % wt/wt compound treated filter paper assessed as filter paper consumption measured 21 days post compound exposure
Coptotermes formosanus [45] = assay: Antifeedant activity against Coptotermes formosanus placed on 0.1 % wt/wt compound treated filter paper assessed as filter paper consumption measured 21 days post compound exposure (reference value: 54.4 +/- 20.7 mg)
Coptotermes formosanus [46] = assay: Antifeedant activity against Coptotermes formosanus placed on 1 % wt/wt compound treated filter paper assessed as filter paper consumption measured 21 days post compound exposure (reference value: 85 +/- 15.1 mg)

Structure (SMILES) | mortality (Coptotermes formosanus [1]) | mortality (Coptotermes formosanus [2]) | mortality (Coptotermes formosanus [3]) | mortality (Coptotermes formosanus [4]) | mortality (Coptotermes formosanus [5]) | mortality (Coptotermes formosanus [6]) | mortality (Coptotermes formosanus [7]) | mortality (Coptotermes formosanus [8]) | mortality (Coptotermes formosanus [9]) | mortality (Coptotermes formosanus [10]) | mortality (Coptotermes formosanus [11]) | mortality (Coptotermes formosanus [12]) | mortality (Coptotermes formosanus [13]) | mortality (Coptotermes formosanus [14]) | mortality (Coptotermes formosanus [15]) | mortality (Coptotermes formosanus [16]) | mortality (Coptotermes formosanus [17]) | mortality (Coptotermes formosanus [25]) | mortality (Coptotermes formosanus [26]) | mortality (Coptotermes formosanus [27]) | further results
CCCCCC1=CC(=O)C=C(OC)C1=O [Primin] | 1.7% | 10% | 8.3% | 40% | 100% | 0% | 5% | 5% | 36.7% | 96.7% | 0% | 0% | 3.3% | 28.3% | 0% | 0% | 3.3% | 100% | 100% | 87.5% | mortality (Coptotermes formosanus [18]): 21.7%; mortality (Coptotermes formosanus [19]): 80%; mortality (Coptotermes formosanus [20]): 0%; mortality (Coptotermes formosanus [21]): 0%; mortality (Coptotermes formosanus [22]): 3.3%; mortality (Coptotermes formosanus [23]): 21.7%; mortality (Coptotermes formosanus [24]): 56.7%; mortality (Coptotermes formosanus [28]): 100%; mortality (Coptotermes formosanus [29]): 91.7%; Activity (Coptotermes formosanus [30]): 48.8 mg; Activity (Coptotermes formosanus [31]): 48.4 mg; Activity (Coptotermes formosanus [32]): 42.2 mg; Activity (Coptotermes formosanus [33]): 26.8 mg; Activity (Coptotermes formosanus [34]): 4.9 mg; Activity (Coptotermes formosanus [35]): 0.1 mg; mortality (Coptotermes formosanus [36]): 8.3%; mortality (Coptotermes formosanus [37]): 21.7%; mortality (Coptotermes formosanus [38]): 25%; mortality (Coptotermes formosanus [39]): 50%
CC1=CC(=O)C(C)=C(C)C1=O |  |  |  |  |  |  |  |  |  |  |  |  |  |  |  |  |  | 36.7% | 18.3% | 0% | Activity (Coptotermes formosanus [40]): 55.4 mg
CC1=CC(=O)C(C(C)C)=CC1=O [THYMOQUINONE] | 5% | 5% | 6.7% | 8.3% | 11.7% | 1.7% | 5% | 6.7% | 6.7% | 10% | 1.7% | 3.3% | 0% | 1.7% | 1.7% | 3.3% | 0% | 100% | 100% | 100% | mortality (Coptotermes formosanus [18]): 1.7%; mortality (Coptotermes formosanus [19]): 6.7%; mortality (Coptotermes formosanus [20]): 0%; mortality (Coptotermes formosanus [21]): 0%; mortality (Coptotermes formosanus [22]): 0%; mortality (Coptotermes formosanus [23]): 0%; mortality (Coptotermes formosanus [24]): 1.7%; mortality (Coptotermes formosanus [28]): 18.3%; mortality (Coptotermes formosanus [29]): 6.7%; Activity (Coptotermes formosanus [41]): 93.1 mg; Activity (Coptotermes formosanus [42]): 80.6 mg; Activity (Coptotermes formosanus [43]): 75.4 mg; Activity (Coptotermes formosanus [44]): 74 mg; Activity (Coptotermes formosanus [45]): 83.5 mg; Activity (Coptotermes formosanus [46]): 0 mg; mortality (Coptotermes formosanus [36]): 5%; mortality (Coptotermes formosanus [37]): 11.7%; mortality (Coptotermes formosanus [38]): 8.3%; mortality (Coptotermes formosanus [39]): 8.3%
